High-throughput results as filed in PubChem.
Most compounds without a hit are left out; they make up all but 12% or so of the library.
Wee1 degr inh – blocks degradation of human Wee1 kinase | P30291 | HeLa Luc-Wee1K328M stability, luciferase luminescence; 100% = proteasome inhibitor MG132 effect | reporter increase, % at 5 µM | 220,000 compounds, 1.2% hits;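 active = activation above the mean of all tested compounds plus 3 SD, set per screening run, cut at about 8.8% in these data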;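 note: cells exposed to compound for 20 h before luminescence read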
CHOP inhibitor – blocks CHOP induction under ER stress. inhibition, % at 10 µM. 220,000 compounds, 3.8% hits. CHO-K1 CHOP-promoter luciferase, tunicamycin-induced, 15-18 h. AID 2732;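 active = compounds that reduced the stress-induced luciferase reporter signal by more than about 70% of percent inhibition, limit read from the data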
Rad51 HR inh – Rad51 (human) homologous recombination inhibition; Q06609; AID 1385; hRad51 DNA strand exchange, fluorescence dequenching; 200,000 compounds, 0.085% hits; inhibition, % at 10 µM;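 active = inhibition above 40% at the single screening dose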
Target sequence (Q06609 whole entry, looked up): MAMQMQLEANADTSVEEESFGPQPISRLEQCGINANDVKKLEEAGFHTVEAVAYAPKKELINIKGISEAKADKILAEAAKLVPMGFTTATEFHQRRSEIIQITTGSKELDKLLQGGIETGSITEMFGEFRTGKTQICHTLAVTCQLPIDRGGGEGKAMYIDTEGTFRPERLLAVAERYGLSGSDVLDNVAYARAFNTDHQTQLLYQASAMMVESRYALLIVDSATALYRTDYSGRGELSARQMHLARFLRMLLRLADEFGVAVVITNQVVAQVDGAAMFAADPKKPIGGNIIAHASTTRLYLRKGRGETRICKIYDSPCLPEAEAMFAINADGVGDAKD
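Test system: preformed human Rad51 ssDNA filaments. Compound dosing: single dose, 10 µM final compound. Incubation: filaments 15 min 37 °C, then compound 30 min. Technique: FRET fluorescence dequenching, excitation 485 nm, emission 520 nm. Read-out basis: percent inhibition from fluorescence, normalised to plate control and blank means. Benchmarks: plate controls and plate blanks.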
PKD1 inh – inhibitors of human PKD1 kinase | Q15139 | PKD1 kinase fluorescence polarization assay | inhibition, % (concentration not given with the values) | 200,000 compounds, 0.056% hits | AID 797
L major viab – reduces viability of Leishmania major promastigotes; inhibition, % at 10 µM; AID 1063; resazurin fluorescence viability; 200,000 compounds, 9% hits;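 note: promastigotes grown with compound for 44 hours at 28 °C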
Arbovirus anti – antivirals against arbovirus infection | 200,000 compounds, 0.37% hits | arbovirus infection cell-based antiviral screen | inhibition, % at 10 µM | AID 1251; in the data active = inhibition above about 30%
Hits are given with their value. Cut-off read from the data, not from the text of the source, unless noted: active = inhibition above about 50%; inactive = the rest.

`CC(C)Cn1c(SCC(=O)NC(=O)Nc2ccc3c(c2)OCCO3)nc2ccccc2c1=O` gave Wee1 degr inh inactive, CHOP inhibitor 70, Rad51 HR inh inactive, PKD1 inh inactive, L major viab inactive and Arbovirus anti inactive.
COc1cccc(Oc2ccc(C(F)(F)F)cc2N)c1 was read as Wee1 degr inh inactive, CHOP inhibitor inactive, Rad51 HR inh inactive, PKD1 inh inactive, L major viab inactive and Arbovirus anti inactive.
`O=C(C1CCCN(Cc2ccccc2)C1)N1CCCCC1` (stereo unspecified) gave Wee1 degr inh inactive, CHOP inhibitor inactive, Rad51 HR inh inactive, PKD1 inh inactive, L major viab inactive and Arbovirus anti inactive.
For COc1ccccc1CNC(=O)/C=C/c1ccc(S(=O)(=O)NCc2ccco2)cc1 the results were Wee1 degr inh inactive, CHOP inhibitor inactive, Rad51 HR inh inactive, PKD1 inh inactive, L major viab inactive and Arbovirus anti inactive.
O=c1[nH]c(=O)c2ncc(-c3ccc(Cl)cc3)nc2[nH]1 was read as Wee1 degr inh inactive, CHOP inhibitor inactive, Rad51 HR inh inactive, PKD1 inh inactive, L major viab 80 and Arbovirus anti inactive.
Screening COc1cc(CO)ccc1OCC(=O)Nc1ccc(Br)cc1 returned Wee1 degr inh inactive, CHOP inhibitor inactive, Rad51 HR inh inactive, PKD1 inh inactive, L major viab inactive and Arbovirus anti inactive.
Screening Cc1c(-c2nc(N)nc(Nc3ccccc3F)n2)oc2ccccc12 returned Wee1 degr inh inactive, CHOP inhibitor 71, Rad51 HR inh inactive, PKD1 inh inactive, L major viab inactive and Arbovirus anti inactive.
O=C(Cn1nnc(-c2ccccc2Cl)n1)N/N=C/c1ccc2c(c1)OCO2 was read as Wee1 degr inh 11.8, CHOP inhibitor 76.2, Rad51 HR inh inactive, PKD1 inh inactive, L major viab inactive and Arbovirus anti inactive.
Cc1ccc(C(=O)N2CCN(c3ccccn3)CC2)cc1[N+](=O)[O-] was read as Wee1 degr inh inactive, CHOP inhibitor inactive, Rad51 HR inh inactive, PKD1 inh inactive, L major viab inactive and Arbovirus anti inactive.
O=C1c2ccccc2S(=O)(=O)c2cc(N3CCc4ccccc4C3)ccc21 was read as Rad51 HR inh inactive.
`Cc1ccc(NC(=O)ON=C2CCCC2)cc1` gave Wee1 degr inh inactive, CHOP inhibitor inactive, Rad51 HR inh inactive, PKD1 inh inactive, L major viab 84 and Arbovirus anti inactive.
For Cc1ccc(N2C(S)=C(C#N)C(=O)NC2c2cccs2)cc1 (stereo unspecified) the results were Wee1 degr inh inactive, CHOP inhibitor inactive, Rad51 HR inh inactive, PKD1 inh inactive, L major viab 61 and Arbovirus anti inactive.
Brc1cccc(CSc2nnc(-c3ccncc3)o2)c1 was read as Wee1 degr inh inactive, CHOP inhibitor inactive, PKD1 inh inactive, L major viab inactive and Arbovirus anti inactive.
`COc1ccc(OC)c(-c2csc(N(CC3CCCO3)C(=O)C3CCCCC3)n2)c1` (stereo unspecified) gave Wee1 degr inh inactive, CHOP inhibitor inactive, Rad51 HR inh inactive, PKD1 inh inactive, L major viab inactive and Arbovirus anti inactive.
`CC(=O)c1c(C)[nH]c(C(=O)Nc2nc(-c3ccc(-c4ccccc4)cc3)cs2)c1C` gave Wee1 degr inh inactive, CHOP inhibitor inactive, Rad51 HR inh inactive, PKD1 inh inactive, L major viab 97 and Arbovirus anti inactive.
`CCOc1ccc(-c2nnc(-c3ccccc3)n2-c2ccccc2)cc1` gave Wee1 degr inh inactive, CHOP inhibitor inactive, Rad51 HR inh inactive, PKD1 inh inactive, L major viab 65 and Arbovirus anti inactive.
Screening O=C(CCc1ccccc1)c1nnc(-c2ccccc2)o1 returned Wee1 degr inh inactive, CHOP inhibitor inactive, Rad51 HR inh inactive, PKD1 inh inactive, L major viab inactive and Arbovirus anti inactive.
Screening O=C(Nc1nc(-c2ccccc2)cs1)c1ccc(=O)[nH]c1 returned Wee1 degr inh inactive, CHOP inhibitor inactive, Rad51 HR inh inactive, PKD1 inh inactive, L major viab inactive and Arbovirus anti 38.
`O=C(O)c1nn(CC(=O)N2CCN(S(=O)(=O)c3ccc(Cl)cc3)CC2)c(=O)c2ccccc12` gave Wee1 degr inh inactive, CHOP inhibitor inactive and Rad51 HR inh inactive.
Screening CCS(=O)(=O)N1CCN(C2CCC(c3ccccc3)CC2)CC1 (stereo unspecified) returned Wee1 degr inh inactive, CHOP inhibitor inactive, Rad51 HR inh inactive, PKD1 inh inactive, L major viab 98.7 and Arbovirus anti inactive.
Screening O=C(NCc1ccncc1)C(=O)NCC(c1ccco1)N1CCN(c2ccccc2F)CC1 (stereo unspecified) returned Wee1 degr inh inactive, CHOP inhibitor inactive, Rad51 HR inh inactive, PKD1 inh inactive, L major viab 51.7 and Arbovirus anti inactive.
For C/C(=N\NC(=O)c1ccc(Br)cc1)c1cccc(NC(=O)c2cccnc2)c1 the results were Wee1 degr inh inactive, CHOP inhibitor inactive, Rad51 HR inh inactive, PKD1 inh inactive, L major viab inactive and Arbovirus anti inactive.
Screening CC[n+]1c(/C=C2/C=C(C)CC(C)C2)sc2ccccc21 (stereo unspecified) returned Wee1 degr inh inactive, CHOP inhibitor inactive, Rad51 HR inh inactive, PKD1 inh inactive, L major viab 100 and Arbovirus anti inactive.
CC(=O)N1CCN(Cc2nc3cc(NC(=O)NC4CCCCC4)ccc3n2C)CC1 was read as Wee1 degr inh inactive, CHOP inhibitor inactive, Rad51 HR inh inactive, PKD1 inh inactive, L major viab inactive and Arbovirus anti inactive.
`CCOC(=O)/C(=N/Nc1ccc(Cl)cc1)Sc1nnnn1-c1ccc(C)cc1` gave Wee1 degr inh 10.8, CHOP inhibitor inactive, PKD1 inh inactive, L major viab inactive and Arbovirus anti inactive.
For Cc1ccc(-c2nnc(SCC(=O)Nc3cccc(C(=O)N4CCOCC4)c3)n2C)cc1 the results were Wee1 degr inh inactive, CHOP inhibitor inactive, Rad51 HR inh inactive, PKD1 inh inactive, L major viab inactive and Arbovirus anti inactive.
Screening Cc1ccc(S(=O)(=O)N2CCN(C(=O)CCC(=O)NCc3ccc(F)cc3)CC2)cc1 returned Wee1 degr inh 9.4, CHOP inhibitor inactive, Rad51 HR inh inactive, PKD1 inh inactive, L major viab inactive and Arbovirus anti inactive.
CC(=O)Nc1ccc(/C(C)=N/Nc2nc(Nc3cccc4ccccc34)nc(N3CCOCC3)n2)cc1 was read as Wee1 degr inh inactive, CHOP inhibitor inactive, Rad51 HR inh inactive, PKD1 inh inactive, L major viab 57.9 and Arbovirus anti inactive.
`O=C(COC(=O)CCc1c[nH]c2ccccc12)NCc1ccc2c(c1)OCO2` gave Wee1 degr inh inactive, CHOP inhibitor inactive, Rad51 HR inh inactive, PKD1 inh inactive, L major viab inactive and Arbovirus anti inactive.
Cc1ccc2c(c1)NC(=O)CC(c1ccccc1)=N2 was read as Wee1 degr inh inactive, CHOP inhibitor inactive, Rad51 HR inh inactive, PKD1 inh inactive, L major viab inactive and Arbovirus anti inactive.
